# Only some compounds are listed: those with a hit (about 2.5% of all), similar ones and a draw of the others.
# NTR1 agonist – activates human neurotensin receptor 1; 330,000 tested, 0.17% active; NTR1-U2OS beta-arrestin-GFP spot imaging, agonist mode; activation, % at 20 µM; AID 493036;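 active = activation at or above 40% of the spot to cytoplasm intensity ratio, with at least 20 cells analyzed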;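 also: 0% = DMSO without peptide and 100% = 100 nM NTR1 peptide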
# sPLA2-III inh – Inhibits HGIII-sPLA2 liposome hydrolysis, primary screen; Q9NZ20; 370,000 tested, 0.56% active; AID 743126; inhibition, % at 12.2 µM; QFRET BODIPY PC-A2 liposome hydrolysis, fluorescence;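 active = inhibition above mean plus 3 SD of compounds lying within the high and low control bounds, cut at about 19% in these data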;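 also: 0% = median of test compound wells and 100% = no enzyme DMSO wells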
# MC4R ag barr – activates human MC4R beta-arrestin recruitment | activation, % at 8.9 µM | P32245 | U2OS MC4R beta-arrestin complementation, luminescence; percent of melanotan II response, DMSO zero | 360,000 tested, 0.98% active | AID 540308;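 active = activation above a per-plate cutoff, the mean activation of sample wells on that plate plus 3 SD, cut at about 8% in these data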
# MC4R antagonist – human MC4R antagonism in cAMP assay; MC4R-expressing cells, MTII-stimulated cAMP, LANCE TR-FRET; P32245; 360,000 tested, 0.48% active; inhibition, % at 6.5 µM;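 active = inhibition above its plate's cutoff, the mean of tested wells on that plate plus 3 SD, cut at about 29% in these data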;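 also: 0% = Melanotan II alone and 100% = Melanotan II plus saturating MCL0020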
#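 System – human MC4R-expressing U2OS cells · Also added – Melanotan II · Dosing – one concentration, 6.5 µM nominal · Timing – 30-min compound, 1-h challenge, 1-h detection, room temperature · Measured by – Eu-cAMP/anti-cAMP TR-FRET, emission 671 nm · Replicates – singlicate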
# Granule exo inh – lytic granule exocytosis inhibition | TALL-104 LAMP-1 surface exposure, flow cytometry; cells stimulated with thapsigargin and PMA | inhibition, % at 10 µM | 360,000 tested, 0.66% active;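 active = inhibition above about 55%, limit read from the data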
# A1 inh – inhibitors of the anti-apoptotic protein A1, read as caspase activation. MEF A1-2A-BIM cells, Caspase-Glo 3/7 luminescence, 3 h; percent of clofoctol response, vehicle zero. caspase activation, % (test concentration not listed). AID 2462. 330,000 tested, 0.066% active;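 active = over half of replicate activation scores above 10%, or exactly half above 10 with the replicate mean above 10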
# MC4R barr conf – human MC4R beta-arrestin agonism confirmation | shares compounds with MC4R ag barr | U2OS MC4R beta-arrestin recruitment, luminescence; scaled DMSO 0%, Melanotan II 100% | activation, % at 8.9 µM | 2,400 tested, 31% active | AID 602192;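 active = mean activation across replicates above the hit cutoff set in the earlier primary screen, cut at about 8% in these data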
# MOR-DOR barr ag – activates mu-delta opioid heterodimer, MC4R agonist counter-screen; 2,400 tested, 5.8% active; shares compounds with MC4R ag barr; activation, % at 9.2 µM; U2OS PathHunter beta-arrestin, beta-gal luminescence; percent of deltorphin B response, DMSO zero; AID 602194;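 active = mean activation across replicates exceeds the hit threshold derived in the earlier primary screen, cut at about 18% in these data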;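 also: 100% = deltorphin B at 0.9 µM final and 0% = DMSO alone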
# Target sequence (P35372 whole entry, looked up): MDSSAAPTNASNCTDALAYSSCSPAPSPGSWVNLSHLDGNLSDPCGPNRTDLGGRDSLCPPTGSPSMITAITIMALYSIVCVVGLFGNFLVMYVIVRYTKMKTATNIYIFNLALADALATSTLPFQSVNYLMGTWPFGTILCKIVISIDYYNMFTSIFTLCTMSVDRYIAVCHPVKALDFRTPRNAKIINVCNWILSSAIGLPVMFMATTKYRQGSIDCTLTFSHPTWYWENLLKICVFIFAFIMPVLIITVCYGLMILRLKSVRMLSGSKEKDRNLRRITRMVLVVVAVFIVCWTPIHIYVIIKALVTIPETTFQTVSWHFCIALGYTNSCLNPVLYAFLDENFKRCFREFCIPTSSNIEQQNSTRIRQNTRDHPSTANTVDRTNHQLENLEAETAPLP
# Target sequence (P41143 whole entry, looked up): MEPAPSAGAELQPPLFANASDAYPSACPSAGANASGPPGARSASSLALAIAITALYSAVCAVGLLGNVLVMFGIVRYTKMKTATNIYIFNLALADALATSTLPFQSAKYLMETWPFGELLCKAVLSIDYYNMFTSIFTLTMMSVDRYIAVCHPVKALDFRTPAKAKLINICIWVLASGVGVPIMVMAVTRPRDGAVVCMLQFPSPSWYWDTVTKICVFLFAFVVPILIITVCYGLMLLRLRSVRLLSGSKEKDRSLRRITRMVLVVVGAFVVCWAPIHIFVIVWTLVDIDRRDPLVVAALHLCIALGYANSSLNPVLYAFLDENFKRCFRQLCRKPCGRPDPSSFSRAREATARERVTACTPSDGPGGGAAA
# * = called active by the depositor; · = not tested or not shown.
SMILES,NTR1 agonist,sPLA2-III inh,MC4R ag barr,MC4R antagonist,Granule exo inh,A1 inh,MC4R barr conf,MOR-DOR barr ag
CCN(CC)C(=S)NC(=O)c1ccc(Cl)cc1Cl,0,15,-3,0,-2,1,·,·
Cc1ccc(O)c(-c2cc(-c3cccc(F)c3)n[nH]2)c1,10,-43,10*,-8,-2,0,5,7
COc1cccc(/C=N/NC(=O)CCn2c3ccccc3c3ccccc32)c1,31,-12,14*,2,11,0,4,7
O=C(NCc1ccccc1)Nc1ccccc1C(=O)N1CCCC1,·,13,·,·,·,·,·,·
COc1ccc(Cc2nc3ccc(C(=O)NCC4COCCO4)cc3o2)cc1OC (stereo unspecified),1,3,-2,-1,1,·,·,·
CCOc1cccc2sc(N(CCCN(C)C)C(=O)c3ccc(S(=O)(=O)N(C)Cc4ccccc4)cc3)nc12,35,-18,8,13,47,0,·,·
O=C(NC(=S)Nc1ccc(S(=O)(=O)N2CCCCCC2)cc1)c1cccs1,6,3,13*,4,6,0,9.4*,5
CCCc1c(C(=O)NNc2cc(C(F)(F)F)ccc2Cl)cnn1-c1ccccc1,6,7,27*,3,21,-1,6,6
COC(=O)NNC(=O)C12CC3CC(CC(C3)C1)C2,1,0,0,-12,-1,0,·,·
COC(=O)c1sc2nc(C)nc(SCC(=O)Nc3sccc3C(N)=O)c2c1C,7,-2,19*,0,-1,0,8,5
COc1ccc(C2/C(=C(/O)c3ccc(C)cc3)C(=O)C(=O)N2c2ccccn2)cc1OC (stereo unspecified),1,-8,0,17,-2,1,·,·
N#C/C(=C\c1ccc[nH]1)C(=O)Nc1ccccc1F,1,2,-3,-4,-5,1,·,·
CCCCOc1cc(C(=O)NCCN(CC)CC)c2ccccc2n1,-1,-7,-1,11,-2,-1,·,·
COc1ccccc1NC(=O)c1ccc2c(c1)N(CC#N)C(=O)C(C)(C)O2,0,-6,-1,17,-1,0,·,·
Cc1cc(C)cc(-n2c(SC(C)C(=O)NCc3ccc4c(c3)OCO4)nc3ccccc3c2=O)c1 (stereo unspecified),-1,12,2,14,-4,1,·,·
O=C(Nc1cccc(-c2nc3cccnc3s2)c1)C1c2ccccc2Oc2ccccc21,-1,10,10*,2,1,·,3,8
CN1CCN(c2ncnc3scc(-c4ccccc4Cl)c23)CC1,-2,0,-1,-4,3,0,·,·
COc1cccc(Nc2nc(C(N)Cc3ccc(C(F)(F)F)cc3)cs2)n1 (stereo unspecified),·,5,12*,-6,12,·,5,11
COC(=O)[C@@]12CCCCC3=C1N(CCC3)C(=O)[C@H]2CC(=O)NCCCN1CCCC1=O,·,-1,·,·,·,·,·,·
CCOc1ccc(-n2c(SCC(=O)Nc3cc4oc5ccccc5c4cc3OC)nnc2-c2cccc(Cl)c2)cc1,·,3,·,·,·,·,·,·
C[C@@H]1N[C@H]2N(C1=O)c1ccccc1[C@@]21C[C@@H]2C(=O)N[C@](C)(O1)c1nc3ccccc3c(=O)n12,·,5,·,·,·,·,·,·
NC(Cc1ccc(F)cc1)c1csc(Nc2cc(NCc3ccco3)ncn2)n1 (stereo unspecified),·,7,1,11,-2,·,·,·
COc1ccc(CN2C(=O)N3Cc4ccc(C)cc4C3CS2(=O)=O)cc1 (stereo unspecified),·,8,·,·,·,·,·,·
CCOC(=O)C(C)(C)N(Cc1cccc(C)c1)S(=O)(=O)c1cccc([N+](=O)[O-])c1,1,-1,0,5,2,0,·,·
COC(=O)[C@]12C[C@H](CC(=O)N3CCSCC3)C(=O)N(Cc3ccc(Cl)cc3Cl)C1=C[C@H](COCc1ccccc1)O[C@@H]2C,·,-4,·,·,·,·,·,·
SMILES,NTR1 agonist,sPLA2-III inh,MC4R ag barr,MC4R antagonist,Granule exo inh,A1 inh,MC4R barr conf,MOR-DOR barr ag
O=C(COC(=O)C1CCCN1C(=O)C12CC3CC(CC(C3)C1)C2)c1ccc(Br)cc1 (stereo unspecified),6,3,14*,0,-2,1,5,3
O=C(Nc1ccc(O)c(-c2nc3ccccc3s2)c1)c1cccs1,7,12,24*,6,-4,-1,8,-1
O=C(CCc1ccccc1)NC(NC(=S)Nc1cccc(Cl)c1)C(Cl)(Cl)Cl (stereo unspecified),1,-4,6,15,-2,1,·,·
CCCNc1c(NS(=O)(=O)c2ccc(C(C)(C)C)cc2)c(=O)oc2ccccc12,3,-14,11*,5,-1,-1,2,6
O=C(CN1CCc2onc(-c3ccc(-n4cc(-c5ccccc5)nn4)cc3)c2C1=O)N1CCOCC1,·,-1,·,·,·,·,·,·
COCCCNC(=O)CSc1nnc(-c2cccnc2)n1C1CCCCC1,·,4,·,·,·,·,·,·
CN(C)CCNC(=O)c1cccc(-c2cc(NC=O)c3ncc(-c4cccc(C(F)(F)F)c4)n3c2)c1,·,-8,23*,-6,15,·,29*,7
Cc1ccc(S(=O)(=O)NCCNc2ccc(Br)c(C)c2)cc1,-2,1,18*,2,7,0,4,7
CCCC1CCC2(CC1)CCC2OC(=S)Nc1ccccc1Cl (stereo unspecified),·,-2,·,·,·,·,·,·
CCOc1cc(C(=O)Nc2ccc3c(c2)OCO3)ccc1OCCOc1ccccc1Cl,0,0,10*,1,-2,-1,12*,6
CC(=O)c1cc(-c2cccc(C#N)c2)c(=O)n2c1CCC2,·,-4,·,·,·,·,·,·
CC(C)c1ccc(NC(=O)CSc2ncccc2C(=O)Oc2cccc([N+](=O)[O-])c2)cc1,4,-11,20*,-14,-3,0,17*,2
CCCCc1nc2sc3c(SCCN(C)C)ncnc3c2c2c1CCC2,3,-7,-1,10,-1,0,·,·
CN1C(=O)c2cc(NC(=O)Cc3cccs3)ccc2OC[C@@H]2O[C@@H](CC(=O)N[C@H]3CCN(Cc4ccccc4)C3)CC[C@@H]21,·,-1,·,·,·,·,·,·
CCCCCCCCC[n+]1cccc2c3ccccc3ccc21,9,·,13*,-12,56*,0,8.4*,7
CCOC(=O)c1c(C)[nH]c(C(=O)Cn2nnc(-c3ccccc3)n2)c1C,0,-28,13*,2,0,2,2,9
Cc1cc(C(=O)N/N=C/c2cc(Br)ccc2OC(=O)c2ccccc2)n[nH]1,6,1,17*,-1,7,1,3,7
Cc1ccccc1Cn1cc(CN2[C@H](C)COc3cc(Br)ccc3S2(=O)=O)nn1,·,-10,·,·,·,·,·,·
COc1ccc(-n2c(=S)[nH]c3cc(C(=O)Nc4ccc(F)cc4)ccc3c2=O)c(OC)c1,-2,15,-1,7,-10,0,·,·

# High-throughput results (PubChem BioAssay)
